Data as given in ChEMBL document CHEMBL3860025, “Antiproliferative and Anti-inflammatory Withanolides from Physalis angulata” (J Nat Prod, 2016).

What was measured:
[1] = Antiinflammatory activity in mouse RAW264.7 cells assessed as inhibition of LPS-induced nitric oxide production after 24 hrs by Griess assay; assay type: functional, cell-based; settings: RAW264.7, 24 h
Outline: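 RAW 264.7 macrophages seeded at 1 × 10^6 cells/well, then incubated 24 h at 37 °C with LPS (1 μg/mL), with or without test compounds. NO measured by Griess reagent (0.1% N-(1-naphthyl)ethylenediamine plus 1% sulfanilamide in 5% H3PO4), absorbance at 540 nm. NO concentration and inhibition rate calculated from a standard curve. Hydrocortisone served as positive control.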

[2] = Antiproliferative activity against human 22Rv1 cells assessed as inhibition of cell viability after 48 hrs by MTT reduction assay; assay type: functional, cell-based, CWR22R; settings: 22Rv1, 48 h
Outline: (§1)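 Cells grown in RPMI-1640 or EMEM with 10% FBS at 37 °C under 5% CO2. Seeded at 1 × 10^4 cells/well for 12 h, then exposed to a range of compound concentrations for 48 h. Viability read by MTT reduction. 5-Fluorouracil was the positive control. Each assay was repeated three times, and IC50 reported as mean ± SD.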

[3] = Antiproliferative activity against human ACHN cells assessed as inhibition of cell viability after 48 hrs by MTT reduction assay; assay type: functional, cell-based; outline: as §1
[4] = Antiproliferative activity against human C4-2B cells assessed as inhibition of cell viability after 48 hrs by MTT reduction assay; assay type: functional, cell-based; settings: LNCaP C4-2B; outline: as §1
[5] = Antiproliferative activity against human 786-0 cells assessed as inhibition of cell viability after 48 hrs by MTT reduction assay; assay type: functional, cell-based; settings: 786-0, 48 h; outline: as §1
[6] = Antiproliferative activity against human A498 cells assessed as inhibition of cell viability after 48 hrs by MTT reduction assay; assay type: functional, cell-based; settings: A498, 48 h; outline: as §1
[7] = Antiproliferative activity against human A375-S2 cells assessed as inhibition of cell viability after 48 hrs by MTT reduction assay; assay type: functional, cell-based; settings: A375-S2, 48 h; outline: as §1

SMILES | IC50 [1] | IC50 [2] | IC50 [3] | IC50 [4] | IC50 [5] | IC50 [6] | IC50 [7]
CC(=O)O[C@H]1C=C([C@H](C)[C@H]2CC(C)=C(C)C(=O)O2)[C@@]2(C)CC[C@H]3[C@@H](C[C@@H](O)[C@@]4(O)CC=CC(=O)[C@]34C)[C@]12O | 64.1 µM | > 10 µM | > 10 µM | > 10 µM | > 10 µM | > 10 µM | > 10 µM
CC1=C(C)C(=O)O[C@@H]([C@@H](C)C2=C[C@H](O)[C@]3(O)[C@@H]4C[C@@H](O)[C@@]5(O)CC=CC(=O)[C@]5(C)[C@H]4CC[C@]23C)C1 | 36.5 µM | > 10 µM | > 10 µM | > 10 µM | > 10 µM | > 10 µM | > 10 µM
CO[C@]12CC=CC(=O)[C@]1(C)[C@H]1CC[C@]3(C)C([C@H](C)[C@H]4CC(C)=C(C)C(=O)O4)=C[C@H](OC(C)=O)[C@]3(O)[C@@H]1C[C@H]2O | 44.6 µM | > 10 µM | > 10 µM | > 10 µM | > 10 µM | > 10 µM | > 10 µM
CC(=O)O[C@H]1C[C@H]([C@H](C)[C@H]2CC(C)=C(C)C(=O)O2)[C@@]2(C)CC[C@H]3[C@@H](C[C@H]4O[C@]45CC=CC(=O)[C@]35C)[C@@]12O | 1.36 µM | 0.9 µM | 0.73 µM | 0.49 µM | 0.39 µM | 0.71 µM | 7.43 µM
CC(=O)O[C@H]1C[C@H]([C@H](C)[C@H]2CC(C)=C(C)C(=O)O2)[C@@]2(C)CC[C@H]3[C@@H](C[C@@H](O)[C@@]4(O)CC=CC(=O)[C@]34C)[C@@]12O | 43.8 µM | > 10 µM | > 10 µM | > 10 µM | > 10 µM | > 10 µM | > 10 µM
CO[C@@H]1C=C([C@H](C)[C@H]2CC(C)=C(C)C(=O)O2)[C@@]2(C)CC[C@H]3[C@@H](C[C@@H](O)[C@@]4(O)CC=CC(=O)[C@]34C)[C@@]12O | 18.7 µM | > 10 µM | > 10 µM | > 10 µM | > 10 µM | > 10 µM | > 10 µM
CC(=O)O[C@H]1C=C([C@H](C)[C@H]2CC(C)=C(C)C(=O)O2)[C@@]2(C)CC[C@H]3[C@@H](C[C@H](O)[C@]4(O)CC=CC(=O)[C@]34C)[C@@]12O | 11.6 µM | > 10 µM | > 10 µM | > 10 µM | > 10 µM | > 10 µM | > 10 µM
CC1=C(C)C(=O)O[C@@H]([C@](C)(O)[C@H]2C[C@H](O)[C@H]3[C@@H]4C[C@@H](O)[C@@]5(O)CC=CC(=O)[C@]5(C)[C@H]4CC[C@@]32C)C1 | 71.7 µM | > 10 µM | > 10 µM | > 10 µM | > 10 µM | > 10 µM | > 10 µM
CC(=O)O[C@H]1C[C@H]([C@H](C)[C@H]2CC(C)=C(C)C(=O)O2)[C@@]2(C)CC[C@H]3[C@@H](C[C@@H](O)[C@@]4(O)CC=CC(=O)[C@]34C)[C@H]12 | 17.6 µM | 11.6 µM | > 10 µM | > 10 µM | > 10 µM | > 10 µM | > 10 µM
CC1=C(C)C(=O)O[C@@H]([C@@H](C)C2=C[C@@H](O)[C@]3(O)[C@@H]4C[C@@H](O)[C@@]5(O)CC=CC(=O)[C@]5(C)[C@H]4CC[C@]23C)C1 | 38.2 µM | > 10 µM | > 10 µM | > 10 µM | > 10 µM | > 10 µM | > 10 µM
CC1=C(C)C(=O)O[C@@H]([C@@H](C)[C@]23O[C@H]2[C@H](O)[C@]2(O)[C@@H]4C[C@@H](O)[C@@]5(O)CC=CC(=O)[C@]5(C)[C@H]4CC[C@@]23C)C1 | > 100 µM | > 10 µM | > 10 µM | > 10 µM | > 10 µM | > 10 µM | > 10 µM
CO[C@]12CC=CC(=O)[C@]1(C)[C@H]1CC[C@@]3(C)[C@@](O)([C@@H]1C[C@H]2O)[C@@H](OC(C)=O)[C@@H]1O[C@@]13[C@H](C)[C@H]1CC(C)=C(C)C(=O)O1 | 6.36 µM | > 10 µM | > 10 µM | > 10 µM | > 10 µM | > 10 µM | > 10 µM
CC(=O)O[C@H]1C=C([C@H](C)[C@H]2CC(C)=C(C)C(=O)O2)[C@@]2(C)CC[C@H]3[C@@H](C[C@@H](O)[C@@]4(Cl)CC=CC(=O)[C@]34C)[C@]12O | 3.38 µM | 0.48 µM | 4.8 µM | 0.51 µM | 0.42 µM | 0.42 µM | 3.37 µM
CC1=C(CO)C[C@H]([C@]2(C)OC(=O)[C@]34[C@H](O)C[C@H]5[C@@H](CC=C6CC=CC(=O)[C@@]65C)[C@]3(O)[C@H](O)C[C@H]24)OC1=O | 17.5 µM | > 10 µM | > 10 µM | > 10 µM | > 10 µM | > 10 µM | > 10 µM
CC1=C(C)C(=O)O[C@@H]([C@@H](C)C2=C[C@@H]3OC(C)(C)O[C@@]34[C@@H]3C[C@@H](O)[C@@]5(O)CC=CC(=O)[C@]5(C)[C@H]3CC[C@]24C)C1 | 55.9 µM | > 10 µM | > 10 µM | > 10 µM | > 10 µM | > 10 µM | > 10 µM
CC(=O)O[C@H]1[C@@H]2O[C@]2([C@H](C)[C@H]2CC(C)=C(C)C(=O)O2)[C@@]2(C)CC[C@H]3[C@@H](C[C@H]4O[C@]45CC=CC(=O)[C@]35C)[C@@]12O | 2.54 µM | > 10 µM | > 10 µM | > 10 µM | > 10 µM | > 10 µM | > 10 µM
CC1=C(C)C(=O)O[C@@H]([C@]2(C)OC(=O)[C@]34CC[C@H]5[C@@H](CC=C6CC=CC(=O)[C@@]65C)[C@@](O)(O3)[C@@H](O)C[C@H]24)C1 | 25.9 µM | > 10 µM | > 10 µM | > 10 µM | > 10 µM | > 10 µM | > 10 µM
CC(=O)O[C@H]1C=C([C@H](C)[C@H]2CC(C)=C(C)C(=O)O2)[C@@]2(C)CC[C@H]3[C@@H](C[C@H]4O[C@]45CC=CC(=O)[C@]35C)[C@]12O | 3.02 µM | 0.63 µM | 1.08 µM | 0.18 µM | 0.66 µM | 0.66 µM | 3.39 µM
CC(=O)O[C@H]1C=C([C@H](C)[C@H]2CC(C)=C(C)C(=O)O2)[C@@]2(C)CC[C@H]3[C@@H](C[C@@H](O)[C@@]4(O)C[C@@H](O)CC(=O)[C@]34C)[C@@]12O | > 100 µM | > 10 µM | > 10 µM | > 10 µM | > 10 µM | > 10 µM | > 10 µM
CO[C@H]1CC(=O)[C@]2(C)[C@H]3CC[C@]4(C)C([C@H](C)[C@H]5CC(C)=C(C)C(=O)O5)=C[C@H](OC(C)=O)[C@@]4(O)[C@@H]3C[C@H]3O[C@]32C1 | 5.56 µM | 2.23 µM | 7.5 µM | 1.15 µM | 2.43 µM | 4.7 µM | > 10 µM
CO[C@@H]1CC(=O)[C@]2(C)[C@H]3CC[C@@]4(C)[C@@](O)([C@@H]3C[C@H]3O[C@]32C1)[C@@H](OC(C)=O)[C@@H]1O[C@@]14[C@H](C)[C@H]1CC(C)=C(C)C(=O)O1 | 3.51 µM | 1.17 µM | > 10 µM | 2.12 µM | 2.2 µM | > 10 µM | > 10 µM
CO[C@]12CC=CC(=O)[C@]1(C)[C@H]1CC[C@@]3(C)[C@](O)([C@@H](OC(C)=O)C[C@@]3(O)[C@H](C)[C@H]3CC(C)=C(C)C(=O)O3)[C@@H]1C[C@H]2O | 3.53 µM | > 10 µM | > 10 µM | > 10 µM | > 10 µM | > 10 µM | > 10 µM
CO[C@H]1C=C([C@H](C)[C@H]2CC(C)=C(C)C(=O)O2)[C@@]2(C)CC[C@H]3[C@@H](C[C@@H](O)[C@@]4(O)CC=CC(=O)[C@]34C)[C@@]12O | 11.4 µM | > 10 µM | > 10 µM | > 10 µM | > 10 µM | > 10 µM | > 10 µM
CC1=C(C)C(=O)O[C@@H]([C@@H](C)C2=C[C@@H]3O[C@@H](C)O[C@@]34[C@@H]3C[C@@H](O)[C@@]5(O)CC=CC(=O)[C@]5(C)[C@H]3CC[C@]24C)C1 | 11.2 µM | > 10 µM | > 10 µM | > 10 µM | > 10 µM | > 10 µM | > 10 µM
O=c1[nH]cc(F)c(=O)[nH]1 [FLUOROURACIL] | – | 3.83 µM | 2.73 µM | 5.64 µM | > 10 µM | 8.83 µM | 1.91 µM
